In article PMC4143594 (Clinical Drug Investigation, 2014):
Where two headings read alike, the source gives them in different places.

Key:
[1] = format: in vivo, healthy subjects (human); conditions: for C max,IDeg,SD, mean estimate: serum, ELISA
Method in brief: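 Fasted healthy adults (n=20) in a randomised, open-label, complete crossover received single SC doses of 0.4 U/kg, 13–21 days apart. Dosing was by syringe into a lifted skinfold of anterior thigh, lower abdominal wall or outer deltoid, each followed by a 24-h euglycaemic clamp (4.5 mmol/L). Serum was sampled over 120 h and assayed by compound-specific sandwich ELISA (LLOQ 20 pmol/L).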

[2] = cited from earlier work
[3] = 24-h euglycaemic clamp after a single SC dose; format: in vivo, healthy subjects (human)
[4] = single SC dose 0.4 U/kg in abdomen, 20 evaluations
[5] = single SC dose 0.4 U/kg in deltoid, 20 evaluations
[6] = single SC dose 0.4 U/kg in thigh, 19 evaluations
[7] = single SC dose 0.4 U/kg, ANOVA of log-transformed AUC
[8] = single SC dose 0.4 U/kg, ANOVA of log-transformed values

insulin degludec
Maximum concentration (C max,IDeg,SD) higher in deltoid or abdomen than in thigh ([1]; single SC dose 0.4 U/kg): 23–27% | C max,IDeg,SD, mean estimate [1, 4]: 2,388 pmol/L | C max,IDeg,SD, mean estimate [1, 5]: 2,462 pmol/L | C max,IDeg,SD, mean estimate [1, 6]: 1,938 pmol/L | AUCIDeg,0–120h,SD mean ratio [95 % CI], abdomen vs. deltoid [1, 7]: 1.01 [0.96–1.06] | AUCIDeg,0–120h,SD mean ratio [95 % CI], abdomen vs. thigh [1, 7]: 1.07 [1.03–1.11] | AUCIDeg,0–120h,SD mean ratio [95 % CI], deltoid vs. thigh [1, 7]: 1.06 [1.01–1.10] | C max,IDeg,SD mean ratio [95 % CI], abdomen vs. deltoid [1, 8]: 0.97 [0.84–1.12] | C max,IDeg,SD mean ratio [95 % CI], abdomen vs. thigh [1, 8]: 1.23 [1.07–1.42] | C max,IDeg,SD mean ratio [95 % CI], deltoid vs. thigh [1, 8]: 1.27 [1.08–1.49] | Time to reach steady state ([2]; once-daily injections): 2 to 3 days | GIRmax,SD, mean estimate [3, 4]: 3.0 mg/(kg·min) | GIRmax,SD, mean estimate [3, 5]: 3.0 mg/(kg·min) | GIRmax,SD, mean estimate [3, 6]: 2.7 mg/(kg·min)

insulin detemir
AUC higher following SC injection in abdomen or deltoid than in thigh [2]: approximately 10%

insulin glargine
Half-life after SC administration [2]: 12 h
